The values that follow come from ChEMBL document CHEMBL4340523, “Selective Inhibitors of Helicobacter pylori Methylthioadenosine Nucleosidase and Human Methylthioadenosine Phosphorylase” (J Med Chem, 2019).

Calls of active or inactive are those of the source. No cut-off for these calls is given here.

A word on the Kd: it is the free concentration of one partner at which half of the binding sites on the other are occupied at equilibrium, for simple one-to-one binding.

One assay deals with T1, S-methyl-5'-thioadenosine phosphorylase (Homo sapiens) (UniProt Q13126).
T1 sequence (whole entry): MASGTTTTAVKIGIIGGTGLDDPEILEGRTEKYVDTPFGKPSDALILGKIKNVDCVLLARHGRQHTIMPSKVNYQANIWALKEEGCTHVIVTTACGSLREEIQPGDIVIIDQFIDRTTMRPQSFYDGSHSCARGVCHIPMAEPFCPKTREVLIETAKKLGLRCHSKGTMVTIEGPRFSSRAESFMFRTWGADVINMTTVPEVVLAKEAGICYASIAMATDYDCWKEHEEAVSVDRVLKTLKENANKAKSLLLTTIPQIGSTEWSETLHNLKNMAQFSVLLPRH
Put plainly: Binding affinity to recombinant human N-terminal TEV cleavage site-fused-His6-tagged MTAP expressed in Escherichia coli BL21-CodonPlus(DE3)-RIPL competent cells assessed as reduction in MTA hydrolysis at 5 uM measured after 40 mins in presence of xanthine oxidase.
In the case of `O=c1[nH]ccc2c(CN3C[C@H](CO)[C@@H](O)C3)c[nH]c12`, the outcome was inactive.
Same read-out and setting: with `CSC[C@H]1CN(Cc2c[nH]c3c(=O)[nH]ccc23)C[C@@H]1O` the entry was “inactive”.

Test system in the next assay: not listed separately
Briefly: Binding affinity to recombinant Helicobacter pylori MTAN expressed in Escherichia coli BL21(DE3) assessed as reduction in MTA hydrolysis measured after 40 mins in presence of xanthine oxidase. A digest of the protocol:
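His-tagged HpMTAN was purified by Ni-NTA and freed of bound adenine by charcoal dialysis. Adenine was oxidized to 2,8-dihydroxyadenine and followed at 305 nm. Rates were read at 40 min, after slow-onset equilibrium, and fitted to the Morrison quadratic equation for Ki*.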
Take `Cn1cc(CSC[C@H]2CN(Cc3c[nH]c4c(N)ncnc34)C[C@@H]2O)nn1`: the Kd was 0.274 nM.
On the same count and under the same terms, the value for `C=CCn1cc(CSC[C@H]2CN(Cc3c[nH]c4c(N)ncnc34)C[C@@H]2O)nn1` was 0.288 nM.
With `CSC[C@H]1CN(Cc2[nH]nc3c(N)ncnc23)C[C@@H]1O`, the dissociation constant (Kd) was 0.235 nM.
For `Nc1ncnc2c(CN3C[C@H](CSCCCc4cn(Cc5ccccc5)nn4)[C@@H](O)C3)c[nH]c12`, the dissociation constant (Kd) came to 0.036 nM.
On to `Nc1ncnc2c(CN3C[C@H](CSCc4cn(Cc5ccccc5)nn4)[C@@H](O)C3)c[nH]c12`, for which the equilibrium dissociation constant (Kd) stood at 0.073 nM.
On the same count and under the same terms, the value for `C#CCCCSC[C@H]1CN(Cc2c[nH]c3c(N)ncnc23)C[C@@H]1O` was 0.026 nM.
On the same count and under the same terms, the value for `CCCCn1cc(CSC[C@H]2CN(Cc3c[nH]c4c(N)ncnc34)C[C@@H]2O)nn1` was 0.373 nM; that for `C#CCSC[C@H]1CN(Cc2c[nH]c3c(N)ncnc23)C[C@@H]1O` was 0.055 nM; that for `Cn1cc(CCCSC[C@H]2CN(Cc3c[nH]c4c(N)ncnc34)C[C@@H]2O)nn1` was 0.025 nM.
As to `CSC[C@H]1CN(Cc2c[nH]c3c(N)nccc23)C[C@@H]1O`, the Kd was found to be 10.3 nM.
The same measure, in the same setting: with `CCCCn1cc(CCCSC[C@H]2CN(Cc3c[nH]c4c(N)ncnc34)C[C@@H]2O)nn1` the figure was 0.028 nM.
Still for that read-out and setting: the value for `C=CCn1cc(CCCSC[C@H]2CN(Cc3c[nH]c4c(N)ncnc34)C[C@@H]2O)nn1` was 0.026 nM.
Turning to `Nc1ncnc2c(CN3C[C@H](CSc4ncccn4)[C@@H](O)C3)c[nH]c12`, the equilibrium dissociation constant (Kd) is 0.058 nM.

The subject of a further assay is Helicobacter pylori. Put plainly: Binding affinity to recombinant Helicobacter pylori MTAN expressed in Escherichia coli BL21(DE3) assessed as reduction in MTA hydrolysis at 5 uM measured after 40 mins in presence of xanthine oxidase.
Regarding `O=c1[nH]ccc2c(CN3C[C@H](CO)[C@@H](O)C3)c[nH]c12`, the outcome was inactive.
The same measure, in the same setting: the value for `CSC[C@H]1CN(Cc2c[nH]c3c(=O)[nH]ccc23)C[C@@H]1O` was “inactive”.

Another assay deals with T2, S-methyl-5'-thioadenosine phosphorylase (Homo sapiens, UniProt Q13126).
T2 sequence (Q13126 whole entry): T1 sequence (whole entry)
Put plainly: Binding affinity to recombinant human N-terminal TEV cleavage site-fused-His6-tagged MTAP expressed in Escherichia coli BL21-CodonPlus(DE3)-RIPL competent cells assessed as reduction in MTA hydrolysis measured after 40 mins in presence of xanthine oxidase. The method in brief:
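MTAP (His6-tagged, TEV site, 14 extra N-terminal residues) was Ni-NTA purified and charcoal-dialysed to remove adenine. Each 1 mL cuvette held 100 mM K2PO4, 1 mM DTT, 800 μM MTA, 3 nM MTAP, 1 unit xanthine oxidase and varying inhibitor. Xanthine oxidase coupling gave 2,8-dihydroxyadenine, read at 305 nm (ε 15.5 mM⁻¹ cm⁻¹). Rates were taken at 40 min after slow-onset equilibrium. Ki* came from a Morrison quadratic fit.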
Turning to `Cn1cc(CSC[C@H]2CN(Cc3c[nH]c4c(N)ncnc34)C[C@@H]2O)nn1`, the dissociation constant Kd was found to be 66 nM.
Still for that read-out and setting: the value for `C=CCn1cc(CSC[C@H]2CN(Cc3c[nH]c4c(N)ncnc34)C[C@@H]2O)nn1` was 70 nM.
For the molecule `CSC[C@H]1CN(Cc2[nH]nc3c(N)ncnc23)C[C@@H]1O`, the Kd is 19 nM.
On the same count and under the same terms, the value for `Nc1ncnc2c(CN3C[C@H](CSCCCc4cn(Cc5ccccc5)nn4)[C@@H](O)C3)c[nH]c12` was 1.4 nM.
Regarding `Nc1ncnc2c(CN3C[C@H](CSCc4cn(Cc5ccccc5)nn4)[C@@H](O)C3)c[nH]c12`, the dissociation constant Kd was 13 nM.
Still for that read-out and setting: with `C#CCCCSC[C@H]1CN(Cc2c[nH]c3c(N)ncnc23)C[C@@H]1O` the figure was 0.94 nM.
For the molecule `CCCCn1cc(CSC[C@H]2CN(Cc3c[nH]c4c(N)ncnc34)C[C@@H]2O)nn1`, the Kd was determined as 37 nM.
Regarding `C#CCSC[C@H]1CN(Cc2c[nH]c3c(N)ncnc23)C[C@@H]1O`, the equilibrium dissociation constant (Kd) is 0.63 nM.
Regarding `Cn1cc(CCCSC[C@H]2CN(Cc3c[nH]c4c(N)ncnc34)C[C@@H]2O)nn1`, the Kd turned out to be 3 nM.
Same read-out and setting: with `CSC[C@H]1CN(Cc2c[nH]c3c(N)nccc23)C[C@@H]1O` the figure was 31.9 nM; with `CCCCn1cc(CCCSC[C@H]2CN(Cc3c[nH]c4c(N)ncnc34)C[C@@H]2O)nn1`, 1.3 nM.
Still for that read-out and setting: the value for `C=CCn1cc(CCCSC[C@H]2CN(Cc3c[nH]c4c(N)ncnc34)C[C@@H]2O)nn1` was 2.4 nM; that for `Nc1ncnc2c(CN3C[C@H](CSc4ncccn4)[C@@H](O)C3)c[nH]c12` was 13 nM.

Test system in a further assay: not listed separately
Briefly: Selectivity ratio of Kd for recombinant human N-terminal TEV cleavage site-fused-His6-tagged MTAP expressed in Escherichia coli BL21-CodonPlus(DE3)-RIPL competent cells to Kd for recombinant Helicobacter pylori MTAN expressed in Escherichia coli BL21(DE3). The method in brief: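 Ratio of the human MTAP dissociation constant to the HpMTAN dissociation constant. Each constant came from xanthine oxidase-coupled 305 nm rates taken at 40 min after slow-onset equilibrium and fitted to the Morrison equation. The MTAP assay used 800 μM MTA and 3 nM enzyme in 100 mM K2PO4; the HpMTAN assay used 1 mM MTA and 0.6 nM enzyme in 100 mM HEPES pH 7.2 with 100 mM NaCl.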
Consider `Cn1cc(CSC[C@H]2CN(Cc3c[nH]c4c(N)ncnc34)C[C@@H]2O)nn1`, for which the Selectivity ratio worked out at 241.
With `C=CCn1cc(CSC[C@H]2CN(Cc3c[nH]c4c(N)ncnc34)C[C@@H]2O)nn1`, the Selectivity ratio is 243.
Still for that read-out and setting: with `CSC[C@H]1CN(Cc2[nH]nc3c(N)ncnc23)C[C@@H]1O` the figure was 80.9; with `Nc1ncnc2c(CN3C[C@H](CSCCCc4cn(Cc5ccccc5)nn4)[C@@H](O)C3)c[nH]c12`, 38.9.
On the same count and under the same terms, the value for `Nc1ncnc2c(CN3C[C@H](CSCc4cn(Cc5ccccc5)nn4)[C@@H](O)C3)c[nH]c12` was 178; that for `C#CCCCSC[C@H]1CN(Cc2c[nH]c3c(N)ncnc23)C[C@@H]1O` was 36.2; that for `CCCCn1cc(CSC[C@H]2CN(Cc3c[nH]c4c(N)ncnc34)C[C@@H]2O)nn1` was 99.2.
On the same count and under the same terms, the value for `C#CCSC[C@H]1CN(Cc2c[nH]c3c(N)ncnc23)C[C@@H]1O` was 11.5.
As to `Cn1cc(CCCSC[C@H]2CN(Cc3c[nH]c4c(N)ncnc34)C[C@@H]2O)nn1`, the Selectivity ratio was 120.
On the same count and under the same terms, with `CSC[C@H]1CN(Cc2c[nH]c3c(N)nccc23)C[C@@H]1O` the figure was 3.1.
Same read-out and setting: the value for `CCCCn1cc(CCCSC[C@H]2CN(Cc3c[nH]c4c(N)ncnc34)C[C@@H]2O)nn1` was 46.4.
Same read-out and setting: the value for `C=CCn1cc(CCCSC[C@H]2CN(Cc3c[nH]c4c(N)ncnc34)C[C@@H]2O)nn1` was 92.3; that for `Nc1ncnc2c(CN3C[C@H](CSc4ncccn4)[C@@H](O)C3)c[nH]c12` was 224.
